Screening results (PubChem)
This is a sample that favours compounds with a hit; in the whole collection about 0.55% have one here.
OXTR potentiate = human OXTR potentiation; CHO-OTR cells, Fluo-8 calcium fluorescence, potentiator mode; 0% = oxytocin EC15, 100% = EC100; activation, % at 3 µM; 0.061% of 320,000 active;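 active = activation above that plate's cutoff, the mean activation of tested compounds plus 3 SD, cut at about 6.6% in these data, passing the limit was not always enough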;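 also: 100% uses oxytocin at 75 nM as the full agonist control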
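Material: human OTR in CHO cells. Compound: 3.0 µM, one dose. Timing: compound 6 min at room temperature before oxytocin, 100 s read. Evaluation: % activation of max/min ratio relative to oxytocin controls. Replication: single well per compound, singlicate. Signal: Fluo-8 calcium dye fluorescence.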
zfTRPN1 agonist = zebrafish TRPN1 (NompC) channel agonism. HEK293 zebrafish TRPN1-YFP, Fluo-8 calcium fluorescence; 100% = response to 87 µM carbachol. activation, % at 3 µM. 0.18% of 220,000 active. AID 1424;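 active = activation above its plate's cutoff, the mean activation of test wells on that plate plus 3 SD, cut at about 19% in these data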;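 also: 0% = DMSO alone and 100% = 87 µM carbachol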
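Control set: carbachol 87 µM as high control, DMSO as low control; system: HEK293 stable line with zebrafish TRPN1-YFP; read-out: % activation versus carbachol response; detection: intracellular calcium fluorescence with Fluo-8; doses: single test compound dose, 3 µM nominal, 0.3% DMSO; schedule: dye 1 h 37 °C plus 30 min RT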
OXTR ag = activates the human oxytocin receptor | AID 2435 | 0.32% of 320,000 active | P30559 | activation, % at 3 µM | CHO-OTR cells, Fluo-8 calcium fluorescence; normalized: DMSO 0%, oxytocin 100%;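 active = activation above the mean of all tested compounds plus 3 SD, cutoff set per screening run, cut at about 20% in these data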;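 also: peak over basal fluorescence ratio from a 100 s FLIPR kinetic read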
V1R ag counter = counter-screen for oxytocin receptor agonists: human V1a receptor agonists | CHO-V1R cells, Fluo-8 calcium fluorescence, agonist mode; 0% DMSO, 100% 3 nM vasopressin | activation, % at 3 µM | P37288 | 0.25% of 320,000 active;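 active = activation above the mean activation of all tested compounds plus 3 SD, per screening run, cut at about 20% in these data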;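 also: signal is peak over basal fluorescence ratio across a 100 second FLIPR read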
TRPML3 agonist = agonists of human TRPML3 channel. HEK293 TRPML3-YFP, Fluo-8 calcium fluorescence; 100% = the carbachol control signal. activation, % at 3 µM. 0.29% of 220,000 active. AID 1448;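 active = activation above its plate's cutoff, the mean activation of the plate's test wells plus 3 SD, cut at about 12% in these data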;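 also: 0% = DMSO only wells and 100% = carbachol wells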
Target sequence (Q8TDD5 whole entry, looked up): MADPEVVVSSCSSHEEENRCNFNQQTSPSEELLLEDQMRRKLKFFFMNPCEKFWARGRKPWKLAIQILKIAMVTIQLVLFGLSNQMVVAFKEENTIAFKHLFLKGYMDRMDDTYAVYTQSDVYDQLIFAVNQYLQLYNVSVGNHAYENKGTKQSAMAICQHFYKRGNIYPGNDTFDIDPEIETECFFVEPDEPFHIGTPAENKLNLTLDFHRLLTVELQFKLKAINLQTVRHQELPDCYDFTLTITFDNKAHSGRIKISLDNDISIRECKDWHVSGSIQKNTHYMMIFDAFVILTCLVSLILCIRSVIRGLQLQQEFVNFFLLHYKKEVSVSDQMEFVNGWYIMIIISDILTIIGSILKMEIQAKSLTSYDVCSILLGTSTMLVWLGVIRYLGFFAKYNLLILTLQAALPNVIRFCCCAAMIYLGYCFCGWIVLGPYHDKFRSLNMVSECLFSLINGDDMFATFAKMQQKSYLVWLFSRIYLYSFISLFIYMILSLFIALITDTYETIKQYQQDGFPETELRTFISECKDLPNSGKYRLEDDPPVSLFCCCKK
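Test system: TRPML3-YFP stable HEK293 cells. Doses: single point at 3 µM. Incubation: dye loading 1 h 37 °C then 30 min ambient, 125 s read. Signal: Fluo-8 calcium dye fluorescence, ex 470-495, em 515-575 nm. Measure: percent activation from peak-to-basal fluorescence ratio, scaled between DMSO and carbachol.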
* marks the source's active call; other numbers are inactive results; . = no result given.

SMILES	OXTR potentiate	zfTRPN1 agonist	OXTR ag	V1R ag counter	TRPML3 agonist
CCCNC(=O)c1nnsc1Sc1ccc(Cl)cc1	-1.4	-1.0	-1.4	-1.0	0.3
COCCCn1c(=NC(=O)c2ccccc2)c(C#N)cc2c(=O)n3cccc(C)c3nc21	-6.8	37.4*	-2.1	-1.6	24.6*
CCOc1ccc2c(c1)c(=O)c(S(=O)(=O)c1ccc(CC)cc1)cn2C	0.6	.	-1.0	-0.8	.
CCOc1cc(CNCCc2ccc(S(N)(=O)=O)cc2)ccc1OCc1ccc(Cl)cc1	-23.1	6.9	37.0*	27.2*	5.9
COc1cc(/C=C2\SC(=S)N(C(Cc3ccccc3)C(=O)O)C2=O)ccc1O (centres undefined)	-7.8	22.4*	28.0*	29.7*	11.9*
NS(=O)(=O)c1ccc(CCNC(=O)CCCCCn2c(=S)[nH]c3ccc(Br)cc3c2=O)cc1	-6.5	2.7	-0.2	0.5	0.5
Cc1onc(-c2ccccc2)c1C(=O)NNC(=S)NC(=O)/C=C/c1ccccc1	-8.7	4.0	35.2*	46.5*	1.6
CCCCn1cnc2c(c(-c3ccccc3)c(-c3ccccc3)n2Cc2ccco2)c1=N	-12.8	0.7	10.3	9.0	-0.5
Cc1cc(/C=C2\C(=N)N3N=C(C(C)C)SC3=NC2=O)c(C)n1Cc1ccccc1	-22.0	9.6	47.7*	43.9*	2.8
NC(=O)c1ccc[n+]([C@H]2O[C@@H](COP(=O)([O-])OP(=O)(O)OC[C@H]3O[C@@H](n4cnc5c(N)ncnc54)[C@H](O)[C@@H]3O)[C@H](O)[C@@H]2O)c1	-22.4	.	50.7*	69.3*	.
CCN(C(=O)CSc1nnc(-c2ccc(OC)cc2)n1C(C)C)C1CCS(=O)(=O)C1 (centres undefined)	-0.8	.	0.5	2.5	.
CCN1/C(=C/c2ccc3cc(C)ccc3[n+]2CC)Sc2ccccc21	-17.6	83.4*	30.3*	32.0*	29.9*
CC(=O)OCC1O[C@@H](O[C@@H]2C[C@H]3C(C)(C)[C@H](OC(C)=O)CC[C@]3(C)[C@H]3CC[C@]45C[C@]4(CC[C@H]5[C@@H](C)C[C@@H](O)[C@H](O)C(C)(C)O)[C@@]32C)[C@H](O)[C@@H](O)[C@@H]1O (some centres undefined)	-17.9	1.2	68.9*	87.4*	-0.1
Cc1ccc(CONC(=O)c2cccc([N+](=O)[O-])c2)cc1	-5.3	.	0.4	0.8	.
COc1cccc(OCC(O)CN2CCC(CN3C(=O)c4cccc5cccc(c45)C3=O)CC2)c1 (centres undefined)	-4.0	0.9	3.5	0.6	0.9
COc1cc(/C=C2/SC(=S)N(Cc3ccccc3)C2=O)ccc1O	-4.8	.	27.6*	36.3*	.
COc1cc(/C=C2\SC(=S)N(Nc3ccccc3)C2=O)ccc1O	-22.0	24.6*	57.6*	24.4*	14.0*
C=CCn1c(SCC)nc(O)cc1=O	-5.4	0.6	28.7*	60.0*	0.8
COc1cccc(NC(=O)Nc2nc(SC)ns2)c1	-7.7	.	11.8	9.9	.
C#CCOCCOCCOCCNc1nc(N2CCN(C(=O)CCCCCCCCCCNC(=O)[C@H]([C@@H](C)CC)n3cc(CCCCCN)nn3)CC2)nc(N2CCN(C(=O)CCCCCCCCCCNC(=O)[C@@H]([C@H](C)O)n3cc(C)nn3)CC2)n1	-12.9	.	37.1*	58.3*	.
CN(C)S(=O)(=O)c1ccc(N2CCCC2)c(C(=O)Nc2ccc(F)cc2F)c1	-10.1	.	0.4	1.7	.
CC1=NN(c2ccccc2)C(=O)/C1=C\C=C1/N(C)c2ccccc2C1(C)C	-20.9	5.6	34.3*	42.9*	3.5
CCOc1cc(/C=N/N2CCOCC2)ccc1OCc1ccc(C(=O)OC)o1	-6.8	382.4*	-1.7	-0.5	143.9*
Cc1onc(-c2ccccc2)c1C(=O)NNC(=S)NC(=O)c1ccc(Br)cc1	-11.4	23.4*	73.1*	65.8*	11.0
CCSC1=NSC2=NC(=O)/C(=C\c3coc4ccccc4c3=O)C(=N)N12	-11.2	25.2*	62.3*	46.6*	14.6*
SMILES	OXTR potentiate	zfTRPN1 agonist	OXTR ag	V1R ag counter	TRPML3 agonist
CC12CCC(C(=O)Nc3ccncc3)(CC1O)C2(C)C (centres undefined)	0.8	1.2	-0.4	1.8	0.8
CCOC(=O)Cn1c(=O)oc2cc(S(=O)(=O)NCCc3ccc(C)cc3)ccc21	-10.1	3.6	13.2	10.2	1.6
Cc1ccc(OCCNC(=O)c2ccccc2SCC(=O)N2CCCC2)cc1	-3.9	.	-1.1	5.6	.
C=CCn1c(SCC(=O)O)nc2sc(CC)cc2c1=O	2.8	1.9	1.3	0.9	1.5
CC(OC(=O)CCCN=C1NS(=O)(=O)c2ccccc21)C(=O)c1ccccc1 (centres undefined)	-20.1	.	35.5*	33.6*	.
CN=C1SC(CC(=O)NCCc2ccc(OC)c(OC)c2)C(=O)N1C (centres undefined)	-12.7	-0.1	33.5*	47.0*	-0.4
CCN(CC)c1ccc(NC(=O)CNCc2ccccc2Cl)c(C)c1	-6.5	.	-0.2	2.4	.
O=S(=O)(/N=S1/CC=CCN1S(=O)(=O)c1ccccc1)c1ccccc1 (centres undefined)	-15.2	0.5	28.9*	31.0*	1.9
CC(C)Cc1ccc(C(C)C(=O)Nc2ccccc2O)cc1 (centres undefined)	-34.5	46.1*	42.0*	39.8*	22.2*
Cc1ccc(-c2csc3nc(SCC(=O)Nc4ccc(Cl)c(C(=O)O)c4)[nH]c(=O)c23)cc1	-4.2	.	-0.7	-0.1	.
COc1cc(/C=C2\SC(=S)N(NC(=O)c3ccncc3)C2=O)ccc1O	-4.1	13.3	9.8	14.2	7.0
COc1cc(/C=C2\SC(=S)N(C(C(=O)O)c3ccccc3)C2=O)ccc1O (centres undefined)	-11.6	40.3*	33.1*	49.0*	27.1*
O=C(C1Cc2ccccc2CN1S(=O)(=O)c1ccc(F)cc1)N1CCOCC1 (centres undefined)	-1.1	-0.3	-1.1	-0.7	6.6
CCOc1cc(/C=C2\SC(=S)N(Nc3ccccc3)C2=O)ccc1O	-17.6	22.1*	47.2*	26.6*	15.8*
O=C1CC(C(=O)Nc2ccccc2)S/C(=N\NC(=O)c2ccccc2Cl)N1 (centres undefined)	-9.4	1.2	0.1	-0.4	0.4
N#C/C(=C\c1ccc(N2CCOCC2)o1)C(=O)NC1CCCCC1	-8.4	8.2	14.1	14.6	4.9
Cc1ccc(O)c(NC(=S)NC(=O)Cc2ccc(Cl)cc2)c1	-23.9	.	73.3*	78.5*	.
CNC(=O)c1c(NC(=O)c2ccco2)sc2c1CCC2	-8.9	.	-0.9	-1.7	.
CCOc1ccc(C(C(=O)NCC2CCCO2)N(C(=O)c2snc(C(N)=O)c2N)c2ccc3c(c2)OCCO3)cc1 (centres undefined)	-9.3	.	2.0	3.9	.
COC(=O)C(/C=N/OCc1ccc([N+](=O)[O-])cc1)NC(=O)c1cccc(Cl)c1 (centres undefined)	-20.1	20.4*	31.6*	38.3*	9.5
O=C(NCC(=O)N1CCN(S(=O)(=O)c2ccccc2F)CC1)c1ccc2c(c1)OCO2	-3.8	.	-0.6	0.4	.
